In experiment [1] the target is 5-hydroxytryptamine receptor 4 (Homo sapiens) (UniProt Q13639). The experiment is described as follows: Partial agonist activity at Rluc-tagged human 5-HT4 receptor expressed in human SH-5YSY cells co-expressing RGFP-fused to Gbeta1 assessed as inhibition of serotonin-induced coupling by BRET assay. It is filed as functional, cell-based. (In BRET a luciferase serves as donor, and the signal depends on an acceptor being close.)

The target is the same in experiment [2]. The experiment is described as follows: Agonist activity at human 5-HT4R expressed in GloSensor-22F6 expressing 2B2 cells co-expressing Galpha-s assessed as increase in cAMP accumulation up to 60 mins by luminometry relative to control 5-HT. The experiment is classed as functional, cell-based. The gist of the method:
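Cells carrying a cAMP luminescence biosensor were additionally transduced with Gαs and human 5-HT4R, then seeded at 25 x 10³ cells/well 24 h ahead. Ligands (up to 10 µM) were added with 1 mM final IBMX.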
A general note: cAMP levels reflect the balance of adenylyl cyclase and phosphodiesterase activity.

Experiment [3] has as its target 5-hydroxytryptamine receptor 4 (Cavia porcellus, UniProt O70528). Kind of experiment: Displacement of [3H]GR113808 from serotonin 5-HT4 receptor in Dunkin-Hartley guinea pigs striatal nuclei membranes incubated for 30 mins by liquid scintillation counting.

Calls of active or inactive are those of the source. The calls are words filed in the database; no cut-off is given here.

Among the data in ChEMBL document CHEMBL4138046, “Multivalent ligands for the serotonin 5-HT4 receptor” (Medchemcomm, 2017) are Activity, Ratio and Ki values, retold here.

Chain of 5-hydroxytryptamine receptor 4 (Homo sapiens) (Q13639 whole entry, the tested form may be a part): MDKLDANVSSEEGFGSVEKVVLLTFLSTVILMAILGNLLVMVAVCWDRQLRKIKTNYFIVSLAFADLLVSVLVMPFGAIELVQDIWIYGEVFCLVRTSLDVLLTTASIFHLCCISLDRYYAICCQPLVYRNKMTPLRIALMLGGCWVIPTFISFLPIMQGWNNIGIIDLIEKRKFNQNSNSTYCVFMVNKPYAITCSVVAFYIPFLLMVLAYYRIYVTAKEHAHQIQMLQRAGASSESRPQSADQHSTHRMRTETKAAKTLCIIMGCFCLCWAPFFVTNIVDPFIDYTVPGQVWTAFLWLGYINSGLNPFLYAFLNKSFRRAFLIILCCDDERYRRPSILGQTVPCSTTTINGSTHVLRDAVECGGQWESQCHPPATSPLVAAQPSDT
Chain of 5-hydroxytryptamine receptor 4 (O70528 whole entry): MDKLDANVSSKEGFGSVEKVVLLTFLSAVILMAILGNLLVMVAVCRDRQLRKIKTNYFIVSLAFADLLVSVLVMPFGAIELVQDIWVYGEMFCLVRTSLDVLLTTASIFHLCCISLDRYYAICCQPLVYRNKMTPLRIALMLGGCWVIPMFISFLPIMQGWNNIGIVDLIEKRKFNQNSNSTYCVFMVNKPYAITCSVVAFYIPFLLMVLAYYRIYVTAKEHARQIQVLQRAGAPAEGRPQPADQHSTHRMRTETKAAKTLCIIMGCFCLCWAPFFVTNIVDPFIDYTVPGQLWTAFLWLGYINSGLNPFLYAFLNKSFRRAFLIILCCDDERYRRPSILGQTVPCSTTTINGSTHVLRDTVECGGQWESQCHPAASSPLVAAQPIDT

Consider `COc1cc(N)c(Cl)cc1C(=O)OCCCN1CCCCC1`, for which the outcome in experiment [1] was Active. For the same compound, the Ratio in experiment [2] turned out to be 0.09.

In general, Ki refers to a dissociation constant, usually derived from enzyme kinetics or from competition with a known ligand. Low values mean a stronger hold on the target, high ones a looser hold on the target. Consider `CCCCNC(=O)NC1CCN(CCOC(=O)c2cc(Cl)c(N)cc2OC)CC1`, for which the affinity in experiment [3] corresponds to a Ki of 13 nM. For the same compound, in experiment [1], the outcome was Active. In addition, the Ratio in experiment [2] came to 0.24.

For the compound `COc1cc(N)c(Cl)cc1C(=O)OCCN1CCCCC1`, in experiment [1], the result was Active.

`COc1cc(N)c(Cl)cc1C(=O)OCCN1CCC(NC(=O)NCCOCCOCCNC(=O)NC2CCN(CCOC(=O)c3cc(Cl)c(N)cc3OC)CC2)CC1` came in with an inhibitory constant (Ki) in experiment [3] of 4 nM. In experiment [1], the outcome was Active. Moreover, the Ratio in experiment [2] was determined as 0.28.

With `COc1cc(N)c(Cl)cc1C(=O)OCCN1CCC(NC(=O)NCCOCCOCCOCCOCCOCCOCCOCCOCCn2cc(CNC(=O)NCCCN(C)CCCNC(=O)NCc3cn(CCOCCOCCOCCOCCOCCOCCOCCOCCNC(=O)NC4CCN(CCOC(=O)c5cc(Cl)c(N)cc5OC)CC4)nn3)nn2)CC1`, the inhibitory constant (Ki) in experiment [3] is 9 nM. In experiment [1], the result was Active. In addition, in experiment [2], the Ratio is 0.16.

Turning to `COc1cc(N)c(Cl)cc1C(=O)OCCN1CCC(NC(=O)NCCOCCOCCOCCOCCOCCOCCOCCOCCN=[N+]=[N-])CC1`, affinity in experiment [3] was put at a Ki of 121 nM. In addition, the outcome in experiment [1] was Active. Further, the Ratio in experiment [2] is 0.18.

As for `COc1cc(N)c(Cl)cc1C(=O)OCCN1CCC(NC(=O)NCCOCCOCCNC(=O)NCC(=O)OCc2ccccc2)CC1`, the inhibition constant Ki in experiment [3] turned out to be 4 nM. In addition, the result in experiment [1] was Active. Further, in experiment [2], the Ratio worked out at 0.15.

On to `COc1cc(N)c(Cl)cc1C(=O)N[C@H]1CCN(CCCOc2ccc(F)cc2)C[C@H]1OC`, for which the outcome in experiment [1] was Active.

Regarding `COc1cc(N)c(Cl)cc1C(=O)OCCN1CCC(NC(=O)NCCOCCOCCNC(=O)NCC(=O)O)CC1`, the affinity in experiment [3], expressed as Ki, was 61 nM. Besides, in experiment [1], the outcome was Active. The Ratio in experiment [2] turned out to be 0.21.

`COc1cc(N)c(Cl)cc1C(=O)OCCN1CCC(NC(=O)OC(C)(C)C)CC1`: the inhibition constant (Ki) in experiment [3] stood at 30 nM. Moreover, the result in experiment [1] was Active. Besides, in experiment [2], the Ratio turned out to be 0.21.

As to `COc1cc(N)c(Cl)cc1C(=O)OCCN1CCC(NC(=O)NCCOCCOCCOCCOCCOCCOCCOCCOCCn2cc(CNC(=O)NCCCN(CCCCN(CCCNC(=O)NCc3cn(CCOCCOCCOCCOCCOCCOCCOCCOCCNC(=O)NC4CCN(CCOC(=O)c5cc(Cl)c(N)cc5OC)CC4)nn3)CCCNC(=O)NCc3cn(CCOCCOCCOCCOCCOCCOCCOCCOCCNC(=O)NC4CCN(CCOC(=O)c5cc(Cl)c(N)cc5OC)CC4)nn3)CCCNC(=O)NCc3cn(CCOCCOCCOCCOCCOCCOCCOCCOCCNC(=O)NC4CCN(CCOC(=O)c5cc(Cl)c(N)cc5OC)CC4)nn3)nn2)CC1`, affinity in experiment [3] was put at a Ki of 4.5 nM. Also, the result in experiment [1] was Active. The Ratio in experiment [2] was found to be 0.14.
